The record followed here is ChEMBL document CHEMBL4024729, “Copalic acid analogs down-regulate androgen receptor and inhibit small chaperone protein” (Bioorg Med Chem Lett, 2017).

Test [1] is filed under the species Homo sapiens. Put plainly: Inhibition of alpha crystallin (unknown origin) assessed as increase in DTT induced insulin aggregation at 10 uM pretreated for 5 mins followed by DTT addition measured after 45 mins. In a few lines: (§1)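 Insulin 1 mg/ml stock and alpha-crystallin 5 mg/ml stock mixed in PBS containing compound. Incubated 5 min at 37 °C, then aggregation started with 1 M DTT stock. A400 followed for 45 min at 37 °C. Controls were insulin with or without alpha-crystallin in 0.1% DMSO. Triplicate wells; three independent experiments.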

Test [2] has as its target Heat shock protein beta-1 (Homo sapiens) (UniProt P04792). Put plainly: Inhibition of heat shock protein 27 in human LNCaP cells assessed as decrease in AR protein level after 48 hrs by Western blot method. The class given is cell-based. In a few lines:
(§2)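 LNCaP cells treated with DMSO or compound for 48 h. Whole-cell extracts probed by Western blot with specific antibodies against AR and β-actin. Three independent experiments.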
In general terms: A western blot detects proteins with antibodies after separation by electrophoresis.

Test [3] relates to LNCaP. Nature of the test: Growth inhibition of human LNCAP cells after 72 hrs by MTT assay. The class given is functional, cell-based. In a few lines:
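LNCaP cells treated with DMSO or a range of compound concentrations, four replicates each, for 72 h. Viability read by MTT assay.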

A short description of test [4]: Effect on DTT interaction with insulin at <= 10 uM measured after 45 mins. In a few lines: as §1
Test [5] deals with Heat shock protein beta-1 (Homo sapiens) (UniProt P04792). Nature of the test: Inhibition of heat shock protein 27 in human LNCaP cells assessed as decrease in AR protein level at 5 uM after 48 hrs by Western blot method. The class given is cell-based. In a few lines: as §2
For test [6] the target is unchanged. Put plainly: Inhibition of heat shock protein 27 in human LNCaP cells assessed as decrease in AR protein level at 20 uM after 48 hrs by Western blot method. The class given is cell-based. In a few lines: as §2
Test [7] shares this target. Nature of the test: Inhibition of heat shock protein 27 in human LNCaP cells assessed as decrease in AR protein level at 200 uM after 48 hrs by Western blot method. The class given is cell-based. In a few lines:
as §2

The structures appear in SMILES notation. Active and inactive are the calls of the source. No cut-off for these calls is given here.

Sequence of Heat shock protein beta-1 (Homo sapiens) (P04792 whole entry): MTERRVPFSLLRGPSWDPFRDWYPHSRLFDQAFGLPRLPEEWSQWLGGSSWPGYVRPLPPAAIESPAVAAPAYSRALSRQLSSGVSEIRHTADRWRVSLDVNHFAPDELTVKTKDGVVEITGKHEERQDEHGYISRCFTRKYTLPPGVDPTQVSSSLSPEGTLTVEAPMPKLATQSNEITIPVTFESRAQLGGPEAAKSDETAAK

Broadly, the IC50 is the concentration at which inhibition is half-maximal. For `C=C1CC[C@@H]2C(C)(C)CCC[C@@]2(C)[C@@H]1CC/C(C)=C/C(=O)Nc1ccc(OC)cc1`, the inhibition entry in test [1] and in test [5] was “Active” each time. Further, the inhibition entry in test [2] was “Dose-dependent effect”. The compound further gave an IC50 in test [3] of 1.73 µM. Also, the outcome in test [4] was inactive. For the same compound, the “AR protein decrease (active/not active)” value in test [6] was “Active”.

For `C=C1CC[C@@H]2C(C)(C)CCC[C@@]2(C)[C@@H]1CC/C(C)=C/C(=O)Nc1ccc(C)cc1`, the “AR protein decrease (active/not active)” value in test [6] is “Active”.

As for `C=C1CC[C@@H]2C(C)(C)CCC[C@@]2(C)[C@@H]1CC/C(C)=C/C(=O)Nc1ccc(I)cc1`, the “AR protein decrease (active/not active)” value in test [6] is “Active”.

For `C[C@@H]1CC[C@@]2(C)C(C(=O)O)=CCC[C@@H]2[C@@]1(C)CCc1ccoc1`, the inhibition result in test [7] was “Active”.

As for `C=C1CC[C@@H]2C(C)(C)CCC[C@@]2(C)[C@@H]1CC/C(C)=C/C(=O)Nc1ccc(C#N)cc1`, in test [1], the inhibition result was “Active”. The inhibition entry in test [2] was “Dose-dependent effect”. The same compound gave a half-maximal inhibitory concentration (IC50) in test [3] of 9.81 µM. The “AR protein decrease (active/not active)” value in test [6] is “Active”.

With `C=C1CC[C@@H]2C(C)(C)CCC[C@@]2(C)[C@@H]1CC/C(C)=C/C(=O)O`, the inhibition entry in test [7] was “Active”. Moreover, in test [6], the “AR protein decrease (active/not active)” value was “inactive”.

Regarding `C=C1CC[C@@H]2C(C)(C)CCC[C@@]2(C)[C@@H]1CC/C(C)=C/C(=O)Nc1cccc(Br)c1`, in test [6], the “AR protein decrease (active/not active)” value was “Active”.

On to `C=C1CC[C@@H]2C(C)(C)C(OC(C)=O)CC[C@@]2(C)[C@@H]1CC/C(C)=C/C(=O)O` (stereo partly drawn), for which the inhibition result in test [7] is “Active”.

Take `C=C1CC[C@@H]2C(C)(C)CCC[C@@]2(C)[C@@H]1CC/C(C)=C/C(=O)NCCc1ccccc1`: in test [6], the “AR protein decrease (active/not active)” value was “Active”.
